Assay results taken from ChEMBL document CHEMBL1137490, “Design, synthesis and cardioprotective effect of a new class of dual-acting agents: phenolic tetrahydro-beta-carboline RGD peptidomimetic conjugates” (Bioorg Med Chem, 2007).
Residues, ends and D or L forms follow the SMILES beside them.

Assays:
PC-12 [1] = experiment: Scavenging activity against hydrogen peroxide radical generation in rat PC12 cells assessed as cell survival by MTT assay; type: functional, cell-based
Outline: (§1)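 PC12 cells in DMEM with 10% heat-inactivated horse serum, 5% FBS, 1.0 mM pyruvate, penicillin/streptomycin, 37 °C, 5% CO2; seeded 20,000/well on poly-L-lysine, 24 h attachment. Pretreated 1 h with 12.5–200 µM. Insult: 2 mM SNP 2 h (NO), 1 mM H2O2 1 h, or 1 mM H2O2/30 µM Fe(II) 1 h (•OH). For SNP, fresh media then 14 h culture. Survival by MTT; EC50 (µM).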

PC-12 [2] = experiment: Scavenging activity against nitric oxide radical generation in rat PC12 cells assessed as cell survival by MTT assay; type: functional, cell-based; outline: as §1
PC-12 [3] = experiment: Scavenging activity against […] generation in rat PC12 cells assessed as cell survival by MTT assay; type: functional, cell-based; outline: as §1
Rattus norvegicus [4] = species: Rattus norvegicus; experiment: Antithrombotic effect in Wistar rat assessed as reduction in wet thrombus mass at 5 umol/L; type: functional
Outline: (§2)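 Male Wistar rats 250-300 g, sodium pentobarbital 80.0 mg/kg ip; arteriovenous shunt (polyethylene tube with weighed 6 cm thread, sodium heparin 50 IU/mL in NS) from right carotid to left jugular vein. Compound dissolved in NS just before use, kept on ice, injected via tube; NS vehicle. Blood flowed 15 min; wet thrombus weighed, dry weight after 2 weeks in desiccator.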

Rattus norvegicus [5] = species: Rattus norvegicus; experiment: Antithrombotic effect in Wistar rat assessed as reduction in dry thrombus mass at 5 umol/L; type: functional; outline: as §2
Aorta [6] = experiment: Scavenging activity against nitric oxide radical generation in Wistar rat aortic strips cells assessed as inhibition of acetylcholine-induced vasorelaxation at 1 umol/L; type: functional, tissue-based
Outline: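 Rat aortic strips in 37 °C oxygenated (95% O2/5% CO2) Krebs, pH 7.4, on tension transducers. Precontracted with noradrenaline (final 10^-9 mol/L), washed, stabilized 30 min, recontracted; at peak, compound in water (final 10^-6 mol/L) or NS added, then ACh (final 10^-6 mol/L). Percent inhibition of ACh-induced relaxation recorded.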

Aorta [7] = experiment: Scavenging activity against nitric oxide radical generation in Wistar rat aortic strips cells assessed as inhibition of acetylcholine-induced vasorelaxation at 0.1 umol/L
Aorta [8] = experiment: Scavenging activity against nitric oxide radical generation in Wistar rat aortic strips cells assessed as inhibition of acetylcholine-induced vasorelaxation at 0.01 umol/L
Rattus norvegicus [9] = species: Rattus norvegicus; experiment: Protective effect in sham ischemia reperfusion Wistar rat model assessed as malondialdehyde per mg of protein; type: functional
Rattus norvegicus [10] = species: Rattus norvegicus; experiment: Protective effect in ischemia reperfusion Wistar rat model assessed as malondialdehyde per mg of protein; type: functional
Rattus norvegicus [11] = experiment: Reduction in infarct size in ischemia reperfusion Wistar rat model assessed as infarct size over risk zone at 10 mg/kg; type: functional; design: scale not given: the % may be the effect or the level left
Outline: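 Male Wistar rats 250-300 g, pentobarbital 80.0 mg/kg ip; left coronary artery occluded 30 min by snare, then 120 min reperfusion. Compound 10 mg/kg in DMSO–0.9% NaCl (1:103 v/v) infused transjugularly 15 min before occlusion. Ventricular 1 mm slices stained with 1% TTC 15 min at 37 °C, with Evans blue for area at risk; infarct/risk zone %, n = 8, mean ± SE, t-test.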

Row | Compound | EC50 (PC-12 [1]) | EC50 (PC-12 [2]) | EC50 (PC-12 [3]) | Activity (Rattus norvegicus [4]) | Activity (Rattus norvegicus [5]) | inhibition (Aorta [6]) | inhibition (Aorta [7]) | inhibition (Aorta [8]) | further results
1 | COc1cc(C2N[C@H](C(=O)NN(CCCNC(=N)N)CC(=O)NCC(=O)N[C@@H](CC(=O)O)C(=O)N[C@H](C(=O)O)C(C)C)Cc3c2[nH]c2ccccc32)cc(OC)c1O (stereo partly drawn) [listing 1 of 2 here] | 75.4 µM | 96.5 µM | 95.1 µM |  |  |  |  |  | 
2 | CC(C)[C@H](NC(=O)[C@H](CC(=O)O)NC(=O)CNC(=O)[C@@H](N)CCCNC(=N)N)C(=O)O (H-RGDV-OH) |  |  |  | 35.75 mg | 6.78 mg |  |  |  | 
3 | CC(C)[C@H](NC(=O)CN(CC(=O)O)NC(=O)CNC(=O)[C@@H](N)CCCNC(=N)N)C(=O)O |  |  |  | 41.8 mg | 7.83 mg |  |  |  | 
4 | COc1cc(C2N[C@H](C(=O)NN(CCCNC(=N)N)CC(=O)NCC(=O)N[C@H](CC(=O)O)C(=O)N[C@H](C(=O)O)C(C)C)Cc3c2[nH]c2ccccc32)cc(OC)c1O (stereo partly drawn) |  |  |  |  |  | 97.2% | 75.3% | 28.3% | 
5 | COc1cc(C2N[C@H](C(=O)N[C@@H](CCCNC(=N)N)C(=O)NNCC(=O)N[C@@H](CC(=O)O)C(=O)N[C@H](C(=O)O)C(C)C)Cc3c2[nH]c2ccccc32)cc(OC)c1O (stereo partly drawn) [listing 1 of 2 here] | 41.2 µM | 91.2 µM | 90.3 µM |  |  |  |  |  | 
6 | COc1cc(C2N[C@H](C(=O)O)Cc3c2[nH]c2ccccc32)cc(OC)c1O (stereo partly drawn) | 34.5 µM | 88.4 µM | 85.9 µM | 44.01 mg | 8.03 mg | 81% | 55.3% | 10.8% | 
7 | COc1cc(C2N[C@H](C(=O)N[C@@H](CCCNC(=N)N)C(=O)NNCC(=O)N[C@H](CC(=O)O)C(=O)N[C@H](C(=O)O)C(C)C)Cc3c2[nH]c2ccccc32)cc(OC)c1O (stereo partly drawn) |  |  |  |  |  | 95.8% | 71% | 14.1% | 
8 | COc1cc(C2N[C@H](C(=O)NN(CCCNC(=N)N)CC(=O)NCC(=O)N[C@@H](CC(=O)O)C(=O)N[C@H](C(=O)O)C(C)C)Cc3c2[nH]c2ccccc32)cc(OC)c1O (stereo partly drawn) [listing 2 of 2 here] |  |  |  | 21.05 mg | 2.23 mg |  |  |  | Activity (Rattus norvegicus [9]): 2.52 nmol/mg; Activity (Rattus norvegicus [10]): 2.91 nmol/mg; Activity (Rattus norvegicus [11]): 35%
9 | COc1cc(C2N[C@H](C(=O)N[C@@H](CCCNC(=N)N)C(=O)NCC(=O)NN(CC(=O)O)CC(=O)N[C@H](C(=O)O)C(C)C)Cc3c2[nH]c2ccccc32)cc(OC)c1O (stereo partly drawn) | 45.7 µM | 90.2 µM | 93.2 µM | 25.46 mg | 4.85 mg | 90.1% | 63.7% | 13% | 
10 | COc1cc(C2N[C@H](C(=O)N[C@@H](CCCNC(=N)N)C(=O)NNCC(=O)N[C@@H](CC(=O)O)C(=O)N[C@H](C(=O)O)C(C)C)Cc3c2[nH]c2ccccc32)cc(OC)c1O (stereo partly drawn) [listing 2 of 2 here] |  |  |  | 24.54 mg | 3.79 mg |  |  |  | 
11 | CC(C)[C@H](NC(=O)[C@H](CC(=O)O)NC(=O)CNNC(=O)[C@@H](N)CCCNC(=N)N)C(=O)O |  |  |  | 34.98 mg | 7.05 mg |  |  |  | 
12 | CC(C)[C@H](NC(=O)[C@H](CC(=O)O)NC(=O)CNC(=O)CN(N)CCCNC(=N)N)C(=O)O |  |  |  | 27.04 mg | 4.39 mg |  |  |  | 
